Results published in ChEMBL document CHEMBL3124841, “Discovery of vinyl sulfones as a novel class of neuroprotective agents toward Parkinson's disease therapy” (J Med Chem, 2014).

Columns and labels:
[1] = molecular target: T1, Nuclear factor erythroid 2-related factor 2 (Mus musculus) (UniProt Q60795); test: Induction of Nrf2-dependent HO1 protein level in mouse BV-2 cells at 20 uM after 24 hrs by sandwich ELISA; assay type: cell-based
T1 sequence (whole entry): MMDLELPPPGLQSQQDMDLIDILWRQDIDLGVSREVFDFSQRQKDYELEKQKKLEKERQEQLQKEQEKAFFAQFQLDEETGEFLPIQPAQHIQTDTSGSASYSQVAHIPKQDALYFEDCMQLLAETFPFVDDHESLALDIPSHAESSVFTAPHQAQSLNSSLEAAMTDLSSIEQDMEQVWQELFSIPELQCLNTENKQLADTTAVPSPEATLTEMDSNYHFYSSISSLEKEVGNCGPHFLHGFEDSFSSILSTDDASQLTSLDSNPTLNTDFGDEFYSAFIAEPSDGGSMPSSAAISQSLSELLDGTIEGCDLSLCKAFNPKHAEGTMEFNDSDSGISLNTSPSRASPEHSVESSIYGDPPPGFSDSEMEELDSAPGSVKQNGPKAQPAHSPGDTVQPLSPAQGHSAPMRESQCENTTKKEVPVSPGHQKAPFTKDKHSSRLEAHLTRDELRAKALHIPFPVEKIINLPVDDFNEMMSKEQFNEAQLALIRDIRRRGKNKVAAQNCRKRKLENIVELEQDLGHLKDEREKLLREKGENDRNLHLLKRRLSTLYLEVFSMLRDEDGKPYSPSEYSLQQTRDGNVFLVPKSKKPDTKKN
How it was run: (§1)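 Murine BV-2 microglia in DMEM/10% FBS, 2.0 × 10⁴ cells per well, treated at 20 μM for 24 h in triplicate. Lysates in NP-40 Tris buffer (pH 8.0) diluted tenfold; HO-1 measured by sandwich ELISA with HRP-streptavidin and Amplex Red fluorescence (ex 530/em 590 nm). Expressed as % of 0.04% DMSO vehicle control ± SEM; sulforaphane 5 μM as reference.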

[2] = molecular target: T1, Nuclear factor erythroid 2-related factor 2 (Mus musculus); test: Induction of Nrf2-dependent HO1 protein level in mouse BV-2 cells at 20 uM after 24 hrs by sandwich ELISA relative to control; assay type: cell-based; how it was run: as §1

COc1cccc(S(=O)(=O)/C=C/c2ccc(C(F)(F)F)cc2)c1
Activity [1]: 148% | fold change (FC) [2]: 1.5

COc1ccc(S(=O)(=O)/C=C/c2ccc(C(F)(F)F)cc2)cc1
Activity [1]: 154% | fold change (FC) [2]: 1.5

O=S(=O)(/C=C/c1cccc(F)c1)c1ccc(Cl)cc1
Activity [1]: 105%

COc1ccccc1S(=O)(=O)/C=C/c1ccccc1F
Activity [1]: 373% | fold change (FC) [2]: 3.7

O=S(=O)(/C=C/c1ccccc1C(F)(F)F)c1ccc(F)cc1
Activity [1]: 248%

COc1ccc(S(=O)(=O)/C=C/c2ccc(Cl)cc2)cc1
Activity [1]: 169% | fold change (FC) [2]: 1.7

COc1ccccc1S(=O)(=O)/C=C/c1cccc(F)c1
Activity [1]: 353% | fold change (FC) [2]: 3.5

COc1ccc(S(=O)(=O)/C=C/c2ccccc2N)cc1
Activity [1]: 141% | fold change (FC) [2]: 1.4

COc1cccc(S(=O)(=O)/C=C/c2cccc(F)c2)c1
Activity [1]: 136% | fold change (FC) [2]: 1.4

O=S(=O)(/C=C/c1cccc(C(F)(F)F)c1)c1ccc(F)cc1
Activity [1]: 158%

COc1ccccc1S(=O)(=O)/C=C/c1cccc(C(F)(F)F)c1
Activity [1]: 256% | fold change (FC) [2]: 2.6

COc1ccc(S(=O)(=O)/C=C/c2ccccc2OC)cc1
Activity [1]: 126% | fold change (FC) [2]: 1.2

COc1ccc(S(=O)(=O)/C=C/c2ccccc2OC(F)(F)F)cc1
Activity [1]: 212% | fold change (FC) [2]: 2.1

O=S(=O)(/C=C/c1ccccc1C(F)(F)F)c1ccccc1
Activity [1]: 193%

COc1cccc(S(=O)(=O)/C=C/c2cccc(Cl)c2)c1
Activity [1]: 111% | fold change (FC) [2]: 1.1

COc1ccccc1S(=O)(=O)/C=C/c1cccc(Cl)c1
Activity [1]: 245% | fold change (FC) [2]: 2.4

O=S(=O)(/C=C/c1cccc(F)c1)c1ccc(F)cc1
Activity [1]: 177%

O=S(=O)(/C=C/c1ccc(Cl)cc1)c1ccc(Cl)cc1
Activity [1]: 117%

COc1cccc(S(=O)(=O)/C=C/c2ccccc2C(F)(F)F)c1
Activity [1]: 251% | fold change (FC) [2]: 2.5

O=S(=O)(/C=C/c1cccc(C(F)(F)F)c1)c1ccc(Cl)cc1
Activity [1]: 111%

COc1cccc(S(=O)(=O)/C=C/c2ccc(Cl)cc2)c1
Activity [1]: 228% | fold change (FC) [2]: 2.3

COc1cccc(S(=O)(=O)/C=C/c2cccc(C(F)(F)F)c2)c1
Activity [1]: 204% | fold change (FC) [2]: 2

COc1ccc(S(=O)(=O)/C=C/c2ccc(C(F)(F)F)cc2)cc1OC
Activity [1]: 119%

O=S(=O)(/C=C/c1cccc(C(F)(F)F)c1)c1ccccc1
Activity [1]: 188%

COc1ccc(S(=O)(=O)/C=C/c2ccccc2Cl)cc1
Activity [1]: 158% | fold change (FC) [2]: 1.6

COc1ccc(S(=O)(=O)/C=C/c2ccccc2F)cc1
Activity [1]: 174% | fold change (FC) [2]: 1.7

O=S(=O)(/C=C/c1ccccc1Cl)c1ccc(F)cc1
Activity [1]: 225%

COc1cccc(S(=O)(=O)/C=C/c2ccccc2Cl)c1
Activity [1]: 284% | fold change (FC) [2]: 2.8

COc1ccccc1S(=O)(=O)/C=C/c1ccc(C(F)(F)F)cc1
Activity [1]: 357% | fold change (FC) [2]: 3.6

O=S(=O)(/C=C/c1ccccc1C(F)(F)F)c1ccc(Cl)cc1
Activity [1]: 242%

COc1ccccc1S(=O)(=O)/C=C/c1ccc(F)cc1
Activity [1]: 259% | fold change (FC) [2]: 2.6

COc1ccc(C(=O)/C=C/c2ccccc2C(F)(F)F)cc1
Activity [1]: 164%

O=S(=O)(/C=C/c1ccc(C(F)(F)F)cc1)c1ccccc1
Activity [1]: 155%

O=S(=O)(/C=C/c1ccccc1F)c1ccc(F)cc1
Activity [1]: 241%

COc1ccc(S(=O)(=O)/C=C/c2cccc(OC)c2)cc1
Activity [1]: 146% | fold change (FC) [2]: 1.5

COc1ccc(S(=O)(=O)/C=C/c2cccc(C(F)(F)F)c2)cc1
Activity [1]: 214% | fold change (FC) [2]: 2.1

COc1cccc(S(=O)(=O)/C=C/c2ccc(F)cc2)c1
Activity [1]: 160% | fold change (FC) [2]: 1.6

COc1ccc(S(=O)(=O)/C=C/c2cccc(Cl)c2)cc1
Activity [1]: 125% | fold change (FC) [2]: 1.2

O=S(=O)(/C=C/c1ccccc1F)c1ccc(Cl)cc1
Activity [1]: 107%

O=S(=O)(/C=C/c1cccc(Cl)c1)c1ccc(F)cc1
Activity [1]: 137%

COc1ccc(S(=O)(=O)/C=C/c2ccc(F)cc2)cc1
Activity [1]: 177% | fold change (FC) [2]: 1.8

COc1ccc(S(=O)(=O)/C=C/c2cccc(F)c2)cc1
Activity [1]: 203% | fold change (FC) [2]: 2

COc1ccc(/C=C/S(=O)(=O)c2ccc(OC)cc2)cc1
Activity [1]: 133% | fold change (FC) [2]: 1.3

COc1ccccc1S(=O)(=O)/C=C/c1ccc(Cl)cc1
Activity [1]: 330% | fold change (FC) [2]: 3.3

O=S(=O)(/C=C/c1ccc(Cl)cc1)c1ccc(F)cc1
Activity [1]: 112%

O=S(=O)(/C=C/c1ccc(F)cc1)c1ccc(Cl)cc1
Activity [1]: 111%

COc1ccc([S+]([O-])/C=C/c2ccccc2C(F)(F)F)cc1 (stereo not drawn)
Activity [1]: 134%

O=S(=O)(/C=C/c1ccc(C(F)(F)F)cc1)c1ccc(F)cc1
Activity [1]: 125%

O=S(=O)(/C=C/c1ccc(C(F)(F)F)cc1)c1ccc(Cl)cc1
Activity [1]: 140%

COc1ccc(S(=O)(=O)/C=C/c2ccccc2C(F)(F)F)cc1OC
Activity [1]: 204%

COc1cccc(S(=O)(=O)/C=C/c2ccccc2F)c1
Activity [1]: 148% | fold change (FC) [2]: 1.5

O=S(=O)(/C=C/c1ccccc1Cl)c1ccc(Cl)cc1
Activity [1]: 169%

O=S(=O)(/C=C/c1cccc(Cl)c1)c1ccc(Cl)cc1
Activity [1]: 127%

COc1ccc(S(=O)(=O)/C=C/c2cccc(C(F)(F)F)c2)cc1OC
Activity [1]: 153%

O=S(=O)(/C=C/c1ccc(F)cc1)c1ccc(F)cc1
Activity [1]: 141%

COc1ccccc1S(=O)(=O)/C=C/c1ccccc1C(F)(F)F
Activity [1]: 328% | fold change (FC) [2]: 3.3

COc1ccc(S(=O)(=O)/C=C/c2ccccc2C(F)(F)F)cc1
Activity [1]: 258% | fold change (FC) [2]: 2.6
